How the values were obtained:
[1] = target: T1, 3-hydroxy-3-methylglutaryl-coenzyme A reductase (Rattus norvegicus) (UniProt P51639); assay: Tested in vivo for the inhibition of cholesterol biosynthesis in chow-fed rats at 1.0 mg/kg.; assay type: functional, organism-based; set-up: dose 1 mg/kg
T1 sequence (whole entry): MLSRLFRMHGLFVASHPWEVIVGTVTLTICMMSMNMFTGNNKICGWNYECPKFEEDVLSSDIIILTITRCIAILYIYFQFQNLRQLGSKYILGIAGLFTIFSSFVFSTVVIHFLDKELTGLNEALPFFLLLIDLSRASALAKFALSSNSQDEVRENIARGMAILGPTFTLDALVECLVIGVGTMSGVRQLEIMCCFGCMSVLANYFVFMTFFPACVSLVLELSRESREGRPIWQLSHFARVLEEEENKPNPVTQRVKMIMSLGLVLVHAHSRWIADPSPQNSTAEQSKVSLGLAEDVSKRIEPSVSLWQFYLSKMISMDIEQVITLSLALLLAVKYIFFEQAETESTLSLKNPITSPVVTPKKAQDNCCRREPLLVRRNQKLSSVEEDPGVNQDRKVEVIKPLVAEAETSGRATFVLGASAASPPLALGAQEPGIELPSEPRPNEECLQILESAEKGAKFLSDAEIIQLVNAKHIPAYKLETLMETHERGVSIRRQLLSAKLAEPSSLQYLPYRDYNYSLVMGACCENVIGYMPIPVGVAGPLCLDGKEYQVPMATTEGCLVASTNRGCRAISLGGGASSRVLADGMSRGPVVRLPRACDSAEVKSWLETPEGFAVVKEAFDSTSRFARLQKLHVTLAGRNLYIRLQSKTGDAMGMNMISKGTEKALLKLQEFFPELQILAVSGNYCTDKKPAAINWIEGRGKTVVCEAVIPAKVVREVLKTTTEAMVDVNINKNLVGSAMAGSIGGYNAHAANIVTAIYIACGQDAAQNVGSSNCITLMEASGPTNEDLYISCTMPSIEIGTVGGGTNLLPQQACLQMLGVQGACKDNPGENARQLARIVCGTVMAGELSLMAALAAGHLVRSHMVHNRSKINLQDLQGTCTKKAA
How it was run: (§1)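 Acute in vivo cholesterol synthesis (AICS) in normal chow-fed rats. Compounds dosed in DMA/PEG solution, 1.0 mg/kg po unless stated otherwise. Synthesis measured as incorporation of [1-14C]acetate into plasma sterols.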

[2] = system: Rattus norvegicus; assay: The compound was tested in vivo for the inhibition of cholesterol biosynthesis in chow-fed rats.; assay type: functional; how it was run: as §1
[3] = system: Rattus norvegicus; assay: The compound in lactone form was tested in vivo for the inhibition of cholesterol biosynthesis in chow-fed rats at 1.0 mg/kg.; assay type: functional; how it was run: as §1
[4] = system: Rattus norvegicus; assay: The compound was tested in vivo for the inhibition of cholesterol biosynthesis in chow-fed rats at 1.0 mg/kg; assay type: functional; how it was run: as §1
[5] = system: Canis familiaris; assay: Hypocholesterolemic activity in Cholestyramine-primed Beagle dogs at dose of 1.0 mg/kg four weeks after.; assay type: functional, Canis lupus familiaris
How it was run: (§2)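 Beagle dogs pretreated with cholestyramine resin, then given resin plus inhibitor. Plasma cholesterol read after 2 and 4 weeks of drug treatment. Values are mean percent change from pretreatment values within the same group; significance versus untreated controls at p < 0.05.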

[6] = system: Canis familiaris; assay: Hypocholesterolemic activity in Cholestyramine-primed Beagle dogs at dose of 1.0 mg/kg two weeks after.; assay type: functional, Canis lupus familiaris; how it was run: as §2
[7] = system: Canis familiaris; assay: Hypocholesterolemic activity in Cholestyramine-primed Beagle dogs at dose of 0.3 mg/kg two weeks after.; assay type: functional, Canis lupus familiaris; how it was run: as §2
[8] = system: Canis familiaris; assay: Hypocholesterolemic activity in Cholestyramine-primed Beagle dogs at dose of 0.3 mg/kg four weeks after.; assay type: functional, Canis lupus familiaris; how it was run: as §2
[9] = system: Canis familiaris; assay: Hypocholesterolemic activity in Cholestyramine-primed Beagle dogs at dose of 0.1 mg/kg four weeks after.; assay type: functional, Canis lupus familiaris; how it was run: as §2
[10] = system: Canis familiaris; assay: Hypocholesterolemic activity in Cholestyramine-primed Beagle dogs at dose of 0.1 mg/kg two weeks after.; assay type: functional, Canis lupus familiaris; how it was run: as §2
[11] = system: Rattus norvegicus; assay: The compound was tested in vivo for the inhibition of cholesterol biosynthesis in chow-fed rats at 1.0 mg/kg.; assay type: functional; how it was run: as §1
[12] = system: Rattus norvegicus; assay: The compound form was tested in vivo for the inhibition of cholesterol biosynthesis in chow-fed rats at 1.0 mg/kg; not determined; assay type: functional; how it was run: as §1

| SMILES | inhibition [1] [%] | other results |
| --- | --- | --- |
| CC(C)c1nn(-c2cnccn2)c(-c2ccc(F)cc2)c1/C=C/[C@@H](O)C[C@@H](O)CC(=O)[O-].[Na+] | 75 | Inhibition [2]: 91% |
| CC(C)c1nn(-c2ccccn2)c(-c2ccc(F)cc2)c1/C=C/[C@@H](O)C[C@@H](O)CC(=O)O | 98 | inhibition in vivo at 1 mg/kg [3]: 85% |
| CC(C)c1nn(-c2ccccc2)c(-c2ccc(F)cc2)c1CCC1C[C@@H](O)CC(=O)O1 (some centres undefined) |  | inhibition in vivo at 1 mg/kg [4]: 54% |
| CC(C)c1nn(-c2ccc3ccccc3n2)c(-c2ccc(F)cc2)c1/C=C/[C@@H](O)C[C@@H](O)CC(=O)O | 69 |  |
| CC(C)c1nn(-c2ccc3ccccc3n2)c(-c2ccc(F)cc2)c1/C=C/[C@@H]1C[C@@H](O)CC(=O)O1 | 75 |  |
| CC(C)c1nn(-c2ccccc2)c(-c2ccc(F)cc2)c1/C=C/[C@@H](O)C[C@@H](O)CC(=O)O | 94 |  |
| CC(C)c1nn(-c2ccccc2)c(-c2ccc(F)cc2)c1CCC(O)C[C@@H](O)CC(=O)O (some centres undefined) | 72 |  |
| CC(C)c1nn(-c2ccccn2)c(-c2ccc(F)cc2)c1CCC(O)C[C@@H](O)CC(=O)O (some centres undefined) | 68 |  |
| CC(C)c1nn(-c2ccccn2)c(-c2ccc(F)cc2)c1CCC1C[C@@H](O)CC(=O)O1 (some centres undefined) | 58 |  |
| CC(C)c1nn(-c2nc3ccccc3s2)c(-c2ccc(F)cc2)c1/C=C/[C@@H](O)C[C@@H](O)CC(=O)O | 51 |  |
| CC(C)c1nn(-c2nc3ccccc3s2)c(-c2ccc(F)cc2)c1/C=C/[C@@H]1C[C@@H](O)CC(=O)O1 | 30 |  |
| O=C(O)C[C@H](O)C[C@H](O)/C=C/c1c(C(F)(F)F)nn(-c2ccccn2)c1-c1ccc(F)cc1 | 81 |  |
| O=C1C[C@H](O)C[C@@H](/C=C/c2c(C(F)(F)F)nn(-c3ccccn3)c2-c2ccc(F)cc2)O1 | 60 |  |
| CC(C)c1nn(-c2ccccn2)c(-c2ccc(F)cc2)c1/C=C/[C@@H]1C[C@@H](O)CC(=O)O1 (stereo in doubt; 10a) | 83 |  |
| CC(C)c1nn(-c2cnccn2)c(-c2ccc(F)cc2)c1/C=C/[C@@H]1C[C@@H](O)CC(=O)O1 (stereo in doubt; 10b) | 80 |  |
| CC(C)c1nn(-c2ccccn2)c(-c2ccc(F)cc2)c1/C=C/[C@@H]1C[C@@H](O)CC(=O)O1 (stereo in doubt; 20a) [listing 1 of 2 here] |  | Change [5]: -50%; Change [6]: -44%; Change [7]: -31%; Change [8]: -32%; Change [9]: -16%; Change [10]: -20% |
| CC(C)c1nn(-c2ccccn2)c(-c2ccc(F)cc2)c1/C=C/[C@@H]1C[C@@H](O)CC(=O)O1 (stereo in doubt; 20a) [listing 2 of 2 here] | 93 |  |
| CC(C)c1nn(-c2cnccn2)c(-c2ccc(F)cc2)c1/C=C/[C@@H]1C[C@@H](O)CC(=O)O1 (stereo in doubt; 20b) | 92 |  |
| CC[C@H](C)C(=O)O[C@H]1C[C@@H](C)C=C2C=C[C@H](C)[C@H](CC[C@@H]3C[C@@H](O)CC(=O)O3)[C@H]21 [LOVASTATIN] |  | inhibition in vivo at 1 mg/kg [11]: 64%; Change [5]: -17%; Change [6]: -25%; Change [7]: -10%; Change [8]: -2%; Change [9]: -1%; Change [10]: -7% |
| CC[C@H](C)C(=O)O[C@H]1C[C@H](O)C=C2C=C[C@H](C)[C@H](CC[C@@H](O)C[C@@H](O)CC(=O)O)[C@H]21 [PRAVASTATIN] | 48 | inhibition in vivo at 1 mg/kg [12]: 48% |

— ChEMBL document CHEMBL1126067, “Inhibitors of cholesterol biosynthesis. 6. trans-6-[2-(2-N-heteroaryl-3,5-disubstituted- pyrazol-4-yl)ethyl/ethenyl]tetrahydro-4-hydroxy-2H-pyran-2-ones” (J Med Chem, 1992)
